In ChEMBL document CHEMBL1145627, “E-ring-modified 7-oxyiminomethyl camptothecins: Synthesis and preliminary in vitro and in vivo biological evaluation” (Bioorg Med Chem Lett, 2008):

What was measured:
NCI-H460 [1] = experiment: Antiproliferative activity against human H460 cells after 2 hrs of drug exposure measured after 72 hrs; format: functional, cell-based
In short: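 Growth inhibition with IC50 taken after 2-h drug exposure, as the concentration giving 50% reduction of cell growth versus untreated controls.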

MKN-28 [2] = experiment: Antitumor activity against human MKN28 cells xenografted athymic mouse assessed as inhibition of tumor volume at 4 mg/kg, po administered in q4dx4 schedule; format: functional
In short: (§1)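 Human tumor xenografts (CoBa colon, MKN-28 gastric, Panc-1 pancreatic) grown subcutaneously in mice. Drug given orally on an intermittent q4dx4 schedule. Read-out is % tumor volume inhibition in treated versus control mice. Complete responses were scored as tumor disappearance lasting at least ten days.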

Mus musculus [3] = experiment: Toxicity in human MKN28 cells xenografted athymic mouse assessed as survival at 16 mg/kg, po administered in q4dx4 schedule; format: organism-based, MKN-28; set-up: dose 16 mg/kg, route oral; conditions: in vivo
In short: (§2)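 Mice carried subcutaneous human tumor xenografts (CoBa, MKN-28 or Panc-1). They were dosed orally on an intermittent q4dx4 schedule, which was also used to set the maximum tolerated dose. Toxicity was scored as lethal toxicity, given as dead/treated mice. Drug-induced % body weight loss was also recorded.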

HT-29 [4] = experiment: Antiproliferative activity against BCRP overexpressing mitoxantrone-resistant human HT29 cells after 1 hr of drug exposure measured after 72 hrs; format: functional, cell-based
In short: (§3)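 Growth inhibition after 1-h drug exposure; IC50 is the concentration giving 50% reduction of cell growth versus untreated controls. Values are means ± SD from at least three experiments.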

Mus musculus [5] = experiment: Toxicity in human MKN28 cells xenografted athymic mouse assessed as survival at 4 mg/kg, po administered in q4dx4 schedule; format: organism-based, MKN-28; set-up: dose 4 mg/kg, route oral; conditions: in vivo; in short: as §2
MKN-28 [6] = experiment: Antitumor activity against human MKN28 cells xenografted athymic mouse assessed as inhibition of tumor volume at 8 mg/kg, po administered in q4dx4 schedule; format: functional; in short: as §1
MKN-28 [7] = experiment: Antitumor activity against human MKN28 cells xenografted athymic mouse assessed as inhibition of tumor volume at 16 mg/kg, po administered in q4dx4 schedule; format: functional; in short: as §1
Mus musculus [8] = experiment: Toxicity in human MKN28 cells xenografted athymic mouse assessed as loss of body weight at 16 mg/kg, po administered in q4dx4 schedule; format: organism-based, MKN-28; set-up: dose 16 mg/kg, route oral; conditions: in vivo
In short: (§4)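 Oral dosing on an intermittent q4dx4 schedule in mice bearing MKN-28 gastric carcinoma xenografts. Tumor volume inhibition % is relative to controls. Body weight loss % is the loss induced by drug treatment.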

HT-29 [9] = experiment: Resistant index, ratio of IC50 for BCRP overexpressing mitoxantrone-resistant human HT29 cells to IC50 for human HT29 cells; format: functional
In short: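 Resistance index in HT29/mit, the BCRP-overexpressing subline. IC50 values come from the 1-h exposure growth inhibition assay, as 50% growth reduction versus untreated controls.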

Mus musculus [10] = experiment: Toxicity in human MKN28 cells xenografted athymic mouse assessed as survival at 8 mg/kg, po administered in q4dx4 schedule; format: organism-based, MKN-28; set-up: dose 8 mg/kg, route oral; conditions: in vivo; in short: as §2
Mus musculus [11] = experiment: Toxicity in human MKN28 cells xenografted athymic mouse assessed as loss of body weight at 4 mg/kg, po administered in q4dx4 schedule; format: organism-based, MKN-28; set-up: dose 4 mg/kg, route oral; conditions: in vivo; in short: as §4
HT-29 [12] = experiment: Antiproliferative activity against human HT29 cells after 1 hr of drug exposure measured after 72 hrs; format: functional, cell-based; in short: as §3
Mus musculus [13] = experiment: Toxicity in human MKN28 cells xenografted athymic mouse assessed as loss of body weight at 8 mg/kg, po administered in q4dx4 schedule; format: organism-based, MKN-28; set-up: dose 8 mg/kg, route oral; conditions: in vivo; in short: as §4
NCI-H460 [14] = experiment: Antiproliferative activity against human H460 cells after 1 hr of drug exposure measured after 72 hrs; format: functional, cell-based; in short: as §3

Question: `CC[C@@]1(O)CC(=O)OCc2c1cc1n(c2=O)Cc2c-1nc1ccccc1c2/C=N/OC(C)(C)C` was tested. Which IC50 (NCI-H460 [1]) did it give?
Answer: 0.0018 µM

Question: What does the source list for `CCC1(O)CC(=O)OCc2c1cc1n(c2=O)Cc2c-1nc1ccccc1c2/C=N/OCc1ccccc1` (stereo not given)?
Answer: LCK (MKN-28 [2]): 0; inhibition in vivo at 4 mg/kg (MKN-28 [2]; Mus musculus, MKN-28): 17%; Activity (Mus musculus [3]): Non-toxic; IC50 (HT-29 [4]): 0.35 µM; Activity (Mus musculus [5]): Non-toxic; LCK (MKN-28 [6]): 0.4; inhibition in vivo at 8 mg/kg (MKN-28 [6]; Mus musculus, MKN-28): 60%; LCK (MKN-28 [7]): 0.2; inhibition in vivo at 16 mg/kg (MKN-28 [7]; Mus musculus, MKN-28): 47%; Activity (Mus musculus [8]): 0%; Ratio IC50 (HT-29 [9]): 20; Activity (Mus musculus [10]): Non-toxic; Activity (Mus musculus [11]): 0%; IC50 (HT-29 [12]): 0.017 µM; Activity (Mus musculus [13]): 6%; IC50 (NCI-H460 [14]): 0.015 µM

Question: Which IC50 (NCI-H460 [1]) does the source give for `CC[C@]1(O)CC(=O)OCc2c1cc1n(c2=O)Cc2c-1nc1ccccc1c2/C=N/OC(C)(C)C` here?
Answer: > 0.2 µM

Question: How did the IC50 (HT-29 [4]) turn out when `CC[C@@]1(O)C(=O)OCc2c1cc1n(c2=O)Cc2c-1nc1ccccc1c2/C=N/OCc1ccccc1` was run?
Answer: 0.042 µM

Question: And the “Ratio IC50” value (HT-29 [9])?
Answer: 0.75

Question: What about the IC50 (HT-29 [12]) of the same molecule?
Answer: 0.056 µM

Question: And the IC50 (NCI-H460 [14])?
Answer: 0.03 µM

Question: Which IC50 (HT-29 [4]) does the source give for `CC[C@@]1(O)CC(=O)OCc2c1cc1n(c2=O)Cc2cc3ccccc3nc2-1` [HOMOCAMPTOTHECIN] here?
Answer: 8.55 µM

Question: What about the “Ratio IC50” value (HT-29 [9]) of the same molecule?
Answer: 19

Question: What about the IC50 (HT-29 [12]) of the same molecule?
Answer: 0.44 µM

Question: What about the IC50 (NCI-H460 [14]) of the same molecule?
Answer: 0.0496 µM

Question: Which results are given for `CC[C@@]1(O)C(=O)OCc2c1cc1n(c2=O)Cc2cc3ccccc3nc2-1` [CAMPTOTHECIN]?
Answer: IC50 (HT-29 [4]): 8.81 µM; Ratio IC50 (HT-29 [9]): 2.8; IC50 (HT-29 [12]): 3.16 µM; IC50 (NCI-H460 [14]): 0.18 µM
